For one assay, the system named is MCF7 cells. Kind of assay: Peptide-SAQdot605 binding, fluorescence microscopy. Format: cell-based.
Assay [1] deals with H1299 and H460 xenografts. The assay is classed as in vivo, NOD/SCID mice.
In assay [2] the test system is human NSCLC tumor samples. Kind of assay: Tumor microarray binding of Peptide-SAQdot 605. Particulars: of 59 human NSCLC tumor samples; 10 nM Peptide-SAQdot 605, 30 minutes. In outline: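 Commercial paraffin lung cancer tissue microarray; dewaxed, antigen retrieval in 10 mM citrate pH 6.0 at 65°C for 10 min, blocked in PBS + 2.5% BSA. Stained with peptide conjugated 1:1 to streptavidin-Qdot605 in 50% PBS/50% RPMI with 2.5% bovine serum. Washed, DAPI-mounted, three areas imaged per sample. Red Qdot signal compared against green-channel autofluorescence; scored by five independent scientists.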

Read-outs that look alike come from different tables or passages of the source.

In the case of EAMNSAEQSAAVVQWEKRRI [Peptide H460.1], the “Binding of peptide-SAQdot605” value in the assay on MCF7 cells is listed as “specific binding”. Also, in assay [1] (animal shown, 24 h), the “H460 tumor/H1299 tumor” value is recorded as 8 fold and the H460 tumor/lung is 15 fold. This sequence came in with an H460/lung in assay [1] (average of mice (± SEM in text), i.v., ex vivo, 24 h) of 14 ± 6.5. Also, the “H460 tumor/H1299 tumor” value in assay [1] (average of mice, i.v., ex vivo, 24 h) stood at 27.

For FHAVPQSFYTAP [HCC15.2], in assay [2], the “Samples scored positive for peptide binding” value turned out to be 24%. For the same sequence, the “Tumor specificity in vivo” value in assay [1] (acetylated peptide) was “accumulates in both H1299 and H460 tumors”. In assay [1] (free amino-terminus, before acetylation), the “Tumor uptake of non-acetylated peptide” value is reported as “No tumor uptake”.

The values above are taken from publication PMC3967199 (Scientific Reports, 2014).
